Measured values taken from publication PMC11339345 (International Journal of Nanomedicine, 2024).

Assays:
[1] = two hours of incubation in an alkaline solution (0.005 N NaOH, pH roughly 11.7) ref 39; cited from earlier work
[2] = Pharmacokinetics of DTX in mice after oral administration; format: in vivo; conditions: male, Kunming, mouse, plasma (systemic circulation), 20 mg/kg, oral 20 mg/kg DTX
Summary of the method: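 Male SPF Kunming mice (22–24 g) were randomised by weight and given a single oral dose of 20 mg/kg. Free drug was prepared as a sonicated water dispersion and the nanoparticle powder was vortexed in water. Five mice were sampled per time point (0.125–12 h) under Zoletil anaesthesia. Portal and systemic heparin plasma were collected, and liver and lung were rinsed, weighed and homogenised in water. Samples were acetonitrile-precipitated and assayed by LC-MS/MS, with parameters from non-compartmental analysis.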

[3] = cited from earlier work

- Tmax [2]: 30 min
SMILES: CC(=O)O[C@@]12CO[C@@H]1C[C@H](O)[C@@]1(C)C(=O)[C@H](O)C3=C(C)[C@@H](OC(=O)[C@H](O)[C@@H](NC(=O)OC(C)(C)C)c4ccccc4)C[C@@](O)([C@@H](OC(=O)c4ccccc4)[C@H]21)C3(C)C [DTX, Docetaxel]
- Degradation [1]: about 25%
- Oral bioavailability [3]: 7.39%
